For 3 molecules, IC50 and MIC results are on record in ChEMBL document CHEMBL4613251, “Meliponamycins: Antimicrobials from Stingless Bee-Associated Streptomyces sp” (J Nat Prod, 2020).

The test system of one test is THP-1. Briefly: Cytotoxicity against human THP1 cells assessed as reduction in cell viability after 120 hrs by alamar blue assay. The class given is cell-based. The following applies: THP-1, 120 h. The gist of the method: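 THP-1 cells were seeded at 2 × 10^4/well in RPMI-1640 + 10% FCS with 20 ng/mL PMA and differentiated for 72 h (37 °C, 5% CO2). Serial 2-fold dilutions from 10 mM DMSO stocks were added for 120 h. Alamar Blue was then added for 3 h, and fluorescence was read at ex 536 / em 588 nm as % of untreated control. n = 2 biological replicates; doxorubicin control.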
On the technique in general: Alamar Blue is a resazurin reagent that responds to reducing activity.

For the next test, the system named is Leishmania infantum. Briefly: Antileishmanial activity against intracellular amastigote stage of Leishmania infantum MHOM/MA/67/ITMAP-263 infected in THP1 cells after 120 hrs by giemsa-staining based inverted microscopic mehod. The class given is functional, organism-based. The following applies: MHOM/MA/67/ITMAP-263, THP-1, 120 h. The gist of the method:
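THP-1 monocytes seeded at 2 × 10^4/well and differentiated to macrophages with 20 ng/mL PMA for 72 h (37 °C, 5% CO2). They were then infected with late-stage promastigotes (2 × 10^5/well; promastigotes grown in M199 + 10% FCS, 28 °C). Extracellular parasites were removed after 24 h, and 2-fold serial dilutions from 10 mM DMSO stocks were added for 120 h. Cells were methanol-fixed and Giemsa-stained, and amastigotes per macrophage were counted microscopically as % of untreated control. IC50 from a variable-slope fit; n = 2 biological replicates; miltefosine control.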

The test system of a further test is Staphylococcus aureus. Briefly: Antibacterial activity against Staphylococcus aureus INCAS0039 assessed as reduction in microbial growth by CLSI based broth microdilution method. The format is functional. The gist of the method:
(§1)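 MIC by broth microdilution following CLSI guidelines; strains propagated in ISP-2 medium. Compounds added from a 0.125 mg/mL DMSO stock, highest final concentration 6.9 μg/mL, then serial 2-fold dilutions with DMSO diluted alongside. Tetracycline served as positive control for both strains.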
For orientation: Broth dilution looks for growth in wells or tubes with falling amounts of substance.

The subject of another test is Paenibacillus larvae. Briefly: Antibacterial activity against Paenibacillus larvae ATCC 9545 assessed as reduction in microbial growth by CLSI based broth microdilution method. The format is functional. The gist of the method: as §1

For orientation: IC50 means the midpoint of a concentration-inhibition curve. The MIC is the smallest concentration in the dilution series that meets the test's criterion for growth inhibition.

As to `COc1cccc2c1C(=O)c1c(O)c3c(c(O)c1C2=O)C[C@@](O)(C(=O)CO)C[C@@H]3O[C@H]1C[C@H](N)[C@H](O)[C@H](C)O1` [DOXORUBICIN], the IC50 in the test with THP-1 was found to be 1.8 µM.

Molecule `CCCCCCCCCCCCCCCCOP(=O)([O-])OCC[N+](C)(C)C` [MILTEFOSINE] yielded a concentration for half-maximal inhibition (IC50) in the test with Leishmania infantum of 2.4 µM.

For the molecule `CN(C)[C@@H]1C(O)=C(C(N)=O)C(=O)[C@@]2(O)C(O)=C3C(=O)c4c(O)cccc4[C@@](C)(O)[C@H]3C[C@@H]12` [TETRACYCLINE], the MIC in the test with Staphylococcus aureus was 0.05 µg/mL; in the test with Paenibacillus larvae, 7.76 µM.
